# In the library only some 0.72% were active in any assay of this set; here they are far more common.
# AI-2 QS modul = Vibrio harveyi AI-2 quorum sensing modulation; Vibrio harveyi JMH597 AI-2 luminescence/OD600 ratio, 9 h; active compounds read low; strain lacks LuxN and CqsS sensors; 0 = neutral-control median; activity change, % at 7.5 µM; 300,000 tested, 0.4% active; AID 2094; in the data active = activity change below about -75%, passing the limit was not always enough; inconclusive = no clear call, values can overlap the other calls;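 also: luminescence divided by OD600 gain over 9 h not by final OD600 alone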
# STK33 inh = human STK33 kinase inhibition; inhibition, % at 10 µM; purified STK33, MBP phosphorylation, ADP-Glo luminescence; 320,000 tested, 0.073% active;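 active = inhibition at or above 25%, using the most active replicate where run in duplicate; inactive = inhibition below 25%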
# PolyA inh = inhibitors of polyadenylation in S. cerevisiae; activity score, % at 12 µM; 300,000 tested, 0.02% active; S. cerevisiae SKY197-pL101 polyadenylation reporter, beta-gal luminescence; efflux-impaired pdr1/pdr3 knockout yeast; score 100 = 6 SD above DMSO; AID 1875;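 active = lowest replicate activity score at least 50, where 100 means six control SD above control mean; inconclusive = lowest score under 50 but half or more replicates reach 50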;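 also: yeast exposed to compound for 9 h at 30 °C; higher score means more reporter readthrough which indicates perturbed polyadenylation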
# GSK3A inh = inhibitors of human GSK-3 alpha kinase | ADP-Glo luminescence, 60 min | inhibition, % at 10 µM | 320,000 tested, 0.1% active;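 active = more than half of replicates show inhibition above 20%; inconclusive = some but at most half of replicates above 20% inhibition; inactive = no replicate shows inhibition above 20%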;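 also: GST-tagged GSK-3 alpha with peptide substrate and 25 µM ATP; 0% = DMSO neutral wells and 100% = GW8510 positive control wells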
# Yeast superoxide = lowers age-related superoxide in aged yeast cells. S. cerevisiae aged cells, superoxide DHE fluorescence; active compounds read low. superoxide response (% of plate mean), % at 10 µM. 330,000 tested, 0.18% active. AID 2690;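 active = superoxide response under a set limit, about three screen SD below normal, cut at about 65% in these data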;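 also: yeast aged for seven days with compound at 30 °C before DHE staining; 100% = average MFI of all compound-treated wells on the plate with controls excluded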
# GSK3B inh = human GSK3beta kinase inhibition; activity score (negative = inhibition), % at 10 µM; P49841; 300,000 tested, 0.038% active; GST-GSK3beta kinase, ADP-Glo luminescence, 60 min; active compounds read low;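 active = more than half of replicate wells score below -50%, meaning over 50% inhibition versus plate controls; inconclusive = some replicates but at most half score below -50%; inactive = no replicate scores below -50%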;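 also: 0% = median DMSO wells and -100% = median GW8510 positive control wells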
# Target sequence (P49841 whole entry, looked up): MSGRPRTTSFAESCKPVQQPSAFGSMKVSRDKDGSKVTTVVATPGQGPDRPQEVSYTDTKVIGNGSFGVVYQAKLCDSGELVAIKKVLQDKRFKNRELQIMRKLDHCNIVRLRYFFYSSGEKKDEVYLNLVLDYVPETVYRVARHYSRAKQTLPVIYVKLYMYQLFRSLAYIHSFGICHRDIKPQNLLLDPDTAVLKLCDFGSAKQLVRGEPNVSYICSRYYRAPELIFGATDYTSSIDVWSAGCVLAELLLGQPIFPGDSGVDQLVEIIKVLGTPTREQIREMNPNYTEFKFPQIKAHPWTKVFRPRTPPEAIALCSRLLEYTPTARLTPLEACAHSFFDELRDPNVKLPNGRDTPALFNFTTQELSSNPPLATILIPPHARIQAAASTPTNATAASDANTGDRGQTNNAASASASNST
#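 Test system – GST-tagged human GSK3beta kinase, cell-free · Incubation – 60 min enzyme reaction, room temperature · Signal – ADP-Glo luminescence · Also added – peptide substrate and ATP at 25 µM · Controls – DMSO neutral wells and GW8510 at 20 µM as positive · Buffer or medium – Tris/MgCl2 kinase buffer · Measure – Luminescence-derived activity versus plate DMSO and GW8510 wells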
# CR mimetic CP = confirmation of caloric restriction mimetics inhibiting yeast age-related superoxide; shares compounds with Yeast superoxide; S. cerevisiae aging, superoxide DHE fluorescence; active compounds read low; superoxide response (% of plate), % at 10 µM; 850 tested, 1% active;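 active = superoxide signal below 65% of the plate average of sample wells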;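 also: cells aged with compound for 7 days at 30 degrees C before staining; 100% equals mean DHE fluorescence of all compound wells on the plate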
# DHE counter = DHE fluorescence interference, counter-screen artifact; 850 tested, under 10 active; shares compounds with Yeast superoxide; S. cerevisiae BY4741, flow cytometry; active compounds read low; AID 435000; fluorescence response, % at 10 µM;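 active = fluorescence response below 15%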;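 also: percent of the mean fluorescence averaged over all compound wells on the plate; lower means stronger quenching of DHE signal or ROS scavenging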
# * marks the source's active call; other numbers are inactive results; ? = inconclusive; . = no result given.
SMILES,AI-2 QS modul,STK33 inh,PolyA inh,GSK3A inh,Yeast superoxide,GSK3B inh,CR mimetic CP,DHE counter
Cc1ccnc(NC(=O)CCC(=O)N(CC(=O)NC(C)(C)C)c2ccc3c(c2)OCO3)c1,5,-1,11,5,104,-4,.,.
COc1ccc(C(=O)NCC(=O)N2CCN(C(=O)c3ccco3)CC2)cc1[N+](=O)[O-],.,-1,.,-3,85,.,.,.
Cc1nnsc1C(=O)NNC(=O)c1ccc(C(F)(F)F)cc1,14,0,24,-4,63*,2,111,97
Brc1ccc(-c2noc(COc3ccc4ccccc4c3)n2)o1,9,-2,-1,1,100,-1,.,.
COc1ccc(CNC(=O)CNC(=O)c2ccc(C(C)(C)C)cc2)cc1OC,27,0,12,-2,62*,-2,104,89
COC(=O)C1CN(C(=O)C(C)Oc2ccccc2Cl)c2ccccc2O1 (stereo not given),35,3,4,7,64*,1,101,102
CC(C)C(NC(=O)c1ccc(F)cc1)C(=O)NC1(C)CCS(=O)(=O)C1 (stereo not given),.,-2,.,3,106,.,.,.
CCN(Cc1ccccc1)S(=O)(=O)c1ccc(C(=O)Nc2nnc(C)o2)cc1,9,1,-2,4,82,0,87,100
O=C(Cn1ccccc1=O)Nc1ccc(Cl)c(S(=O)(=O)N2CCCCC2)c1,.,0,.,-2,99,.,.,.
CC(=O)Nc1ccc(Nc2nnc(-c3ccc(C)c(S(N)(=O)=O)c3)c3ccccc23)cc1,20,0,-7,1,90,4,106,90
COC(=O)C1=C(Nc2cc(Cl)cc(Cl)c2)CSC1,1,0,1,0,98,-13,.,.
O=C(NCc1ccc(Cl)cc1)C1CCC(CNc2c(N3CCCCC3)c(=O)c2=O)CC1 (stereo not given),57,0,0,-2,102,1,.,.
Cc1nc2cc(-c3ccc(Br)cc3)[nH]n2c(=O)c1Cl,6,-16,25,-4,101,2,94,90
Cc1ccc(C(C(=O)NC2CCCCC2)N(C(=O)c2csnn2)C2CC2)cc1 (stereo not given),19,0,1,-1,91,-2,.,.
Cc1c(C(=O)N2CCN(c3cccc(Cl)c3)CC2)cccc1[N+](=O)[O-],15,-1,-6,.,96,1,94,98
CC(C)(c1cc(Br)c(O)c(Br)c1)c1cc(Br)c(O)c(Br)c1,.,-1,.,-4,43*,.,96,125
NC(=O)C1CCN(c2nc(-c3cccc(Cl)c3)cs2)CC1,.,1,.,1,92,.,.,.
CCOC(=O)c1cnc2c(F)ccc(F)c2c1Sc1ccccc1,28,0,-7,-4,62*,3,86,111
CC(C(=O)Nc1cccc(S(=O)(=O)N2CCOCC2)c1)N1CCN(C)CC1 (stereo not given),8,-1,21,-2,97,3,.,.
COc1ccc(-c2ccc(=O)n(Cc3cccc(Cl)c3)n2)cc1,24,-1,-21,-1,55*,-2,90,89
CCOC(=O)C1=C(CCl)NC(=O)NC1c1ccc2c(c1)OCO2 (stereo not given),6,-1,-2,-2,108,0,.,.
CC(=O)c1ccc(NS(=O)(=O)c2ccccc2)cc1,22,0,1,0,104,1,94,86
COc1ccc(S(=O)(=O)c2nnn(-c3cccc(OC)c3)c2N)cc1,-68,0,17,-2,93,-1,.,.
CC(=O)c1c(-c2ccccc2)c2cc([N+](=O)[O-])ccc2[nH]c1=O,31,-1,12,6,59*,-10,111,106
COc1cc(C(=O)N2CCN(CCCc3ccccc3)CC2)cc(OC)c1OC,-3,-1,1,-1,106,-2,.,.
